These results are taken from ChEMBL document CHEMBL1138885, “Further structural exploration of trisubstituted asymmetric pyran derivatives (2S,4R,5R)-2-benzhydryl-5-benzylamino-tetrahydropyran-4-ol and their corresponding disubstituted (3S,6S) pyran derivatives: a proposed pharmacophore model for high-affinity interaction with the dopamine, serotonin, and …” (J Med Chem, 2006).

Common to all, as to assay type: tissue-based
Experiment [1] concerns the target Sodium-dependent serotonin transporter (Rattus norvegicus, UniProt P31652). Description: Inhibition of SERT-mediated [3H]5-HT uptake in rat cerebral cortex. Summed up: (§1)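 [3H]DA, [3H]5-HT or [3H]NE accumulation measured; SERT and NET uptake in rat cerebral cortex. Nonspecific uptake defined with cocaine (DAT), citalopram (SERT) or desipramine (NET). Three to eight independent experiments in triplicate, mean ± SEM.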

Experiment [2] concerns the target T1, Sodium-dependent dopamine transporter (Rattus norvegicus, UniProt P23977). Description: Inhibition of DAT-mediated [3H]DA uptake in rat striatum. Summed up:
as §1

The target of experiment [3] is Norepinephrine transporter (Rattus norvegicus, UniProt Q9WTR4). The experiment can be described thus: Inhibition of NET-mediated [3H]NE uptake in rat cerebral cortex. An outline of the steps:
as §1

For experiment [4], the target named is T1, Sodium-dependent dopamine transporter. Description: Inhibition of [3H]WIN-35428 binding to rat striatum DAT. Summed up: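 DAT radioligand binding with nonspecific binding defined by cocaine. Compounds dissolved in DMSO, diluted in 10% (v/v) DMSO, final 0.5% DMSO. At least five concentrations, each in triplicate, spaced evenly around the IC50.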

Sequence of Sodium-dependent serotonin transporter (P31652 whole entry): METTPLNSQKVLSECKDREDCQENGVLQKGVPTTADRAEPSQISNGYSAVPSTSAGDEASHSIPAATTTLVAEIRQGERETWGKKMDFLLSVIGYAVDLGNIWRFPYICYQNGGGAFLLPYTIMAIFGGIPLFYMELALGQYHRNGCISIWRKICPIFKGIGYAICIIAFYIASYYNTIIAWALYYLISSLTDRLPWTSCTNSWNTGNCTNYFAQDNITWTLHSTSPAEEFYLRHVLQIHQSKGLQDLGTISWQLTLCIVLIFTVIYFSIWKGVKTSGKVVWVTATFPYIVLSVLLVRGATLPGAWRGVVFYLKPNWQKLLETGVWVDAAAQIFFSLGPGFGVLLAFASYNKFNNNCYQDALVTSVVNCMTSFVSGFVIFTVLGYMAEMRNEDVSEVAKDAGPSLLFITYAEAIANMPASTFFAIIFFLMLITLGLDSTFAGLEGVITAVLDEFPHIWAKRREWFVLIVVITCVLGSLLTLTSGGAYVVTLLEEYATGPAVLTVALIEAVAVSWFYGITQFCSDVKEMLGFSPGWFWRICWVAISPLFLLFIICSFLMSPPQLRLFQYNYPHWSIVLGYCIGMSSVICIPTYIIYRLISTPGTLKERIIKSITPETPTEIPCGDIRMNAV
T1 sequence (P23977 whole entry): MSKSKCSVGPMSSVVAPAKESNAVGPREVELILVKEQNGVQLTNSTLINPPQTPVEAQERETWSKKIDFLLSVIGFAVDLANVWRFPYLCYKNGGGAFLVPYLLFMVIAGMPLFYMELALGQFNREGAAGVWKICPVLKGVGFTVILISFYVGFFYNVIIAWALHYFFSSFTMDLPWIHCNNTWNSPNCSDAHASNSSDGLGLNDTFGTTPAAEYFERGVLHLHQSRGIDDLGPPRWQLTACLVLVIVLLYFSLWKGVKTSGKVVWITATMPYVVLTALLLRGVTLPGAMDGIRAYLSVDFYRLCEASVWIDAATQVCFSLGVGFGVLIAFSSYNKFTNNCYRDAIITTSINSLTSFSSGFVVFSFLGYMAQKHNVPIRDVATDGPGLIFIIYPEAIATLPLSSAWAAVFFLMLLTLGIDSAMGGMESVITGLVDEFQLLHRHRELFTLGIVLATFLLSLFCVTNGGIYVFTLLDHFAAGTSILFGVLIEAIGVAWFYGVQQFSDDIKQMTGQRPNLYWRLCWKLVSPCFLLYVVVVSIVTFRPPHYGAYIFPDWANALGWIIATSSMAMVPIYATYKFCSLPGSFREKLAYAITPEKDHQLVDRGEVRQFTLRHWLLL
Sequence of Norepinephrine transporter (Q9WTR4 whole entry): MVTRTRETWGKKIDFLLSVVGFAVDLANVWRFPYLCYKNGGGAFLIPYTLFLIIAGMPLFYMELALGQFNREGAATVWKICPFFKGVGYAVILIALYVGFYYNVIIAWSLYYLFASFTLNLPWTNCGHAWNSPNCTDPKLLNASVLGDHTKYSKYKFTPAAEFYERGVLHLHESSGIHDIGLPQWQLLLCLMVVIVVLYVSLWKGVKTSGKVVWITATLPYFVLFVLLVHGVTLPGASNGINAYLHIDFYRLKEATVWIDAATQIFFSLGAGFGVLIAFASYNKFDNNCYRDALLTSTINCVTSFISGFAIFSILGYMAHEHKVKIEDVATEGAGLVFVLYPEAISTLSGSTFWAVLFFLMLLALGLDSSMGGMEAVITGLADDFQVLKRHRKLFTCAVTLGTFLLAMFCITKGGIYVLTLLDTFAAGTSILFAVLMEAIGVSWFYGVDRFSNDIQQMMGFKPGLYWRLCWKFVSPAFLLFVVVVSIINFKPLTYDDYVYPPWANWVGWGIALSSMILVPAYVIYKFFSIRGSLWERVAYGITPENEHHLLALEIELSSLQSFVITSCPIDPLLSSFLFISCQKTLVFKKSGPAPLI

As for `c1ccc(C(c2ccccc2)[C@@H]2CC[C@H](NCc3ccc4[nH]ccc4c3)CO2)cc1`, the Ki is 14.5 nM in experiment [1], 214 nM in experiment [2], 6.56 nM in experiment [3] and 338 nM in experiment [4].
On to `O=[N+]([O-])c1ccc(CN[C@@H]2CC[C@H](C(c3ccccc3)c3ccccc3)OC2)cc1`, for which the figures for the Ki in experiment [2] and in experiment [4] were 59.9 nM and 64.6 nM, respectively.
With `O[C@@H]1C[C@@H](C(c2ccccc2)c2ccccc2)OC[C@H]1NCc1ccc2[nH]ccc2c1`, the Ki came to 120 nM in experiment [2], 2.13 nM in experiment [3] and 570 nM in experiment [4].
Take `Oc1ccc(CN[C@@H]2CC[C@H](C(c3ccccc3)c3ccccc3)OC2)cc1`: the Ki in experiment [1] is 187 nM; in experiment [2], 67.4 nM; in experiment [4] it was 114 nM.
The like results for `Oc1ccc(CN[C@H]2CC[C@@H](C(c3ccccc3)c3ccccc3)OC2)cc1` were, in that order, 37.7 nM, 85 nM and 226 nM.
With `O=[N+]([O-])c1ccc(CN[C@H]2CC[C@@H](C(c3ccccc3)c3ccccc3)OC2)cc1`, the Ki was 34.6 nM in experiment [2] and 38.4 nM in experiment [4].
Regarding `Oc1ccc(CN[C@@H]2CO[C@H](C(c3ccccc3)c3ccccc3)C[C@H]2O)cc1`, the Ki in experiment [3] worked out at 10.4 nM.
Consider `O[C@@H]1C[C@@H](C(c2ccccc2)c2ccccc2)OC[C@H]1NCc1ccccc1`, for which the Ki in experiment [1] worked out at 707 nM; in experiment [2], 446 nM; in experiment [4] it was 1500 nM.
For the molecule `c1ccc(C(c2ccccc2)[C@H]2CC[C@@H](NCc3ccc4[nH]ccc4c3)CO2)cc1`, the Ki is 11.8 nM in experiment [1], 142 nM in experiment [2], 15.6 nM in experiment [3] and 467 nM in experiment [4].
For `Oc1ccc(CN[C@H]2CO[C@@H](C(c3ccccc3)c3ccccc3)C[C@@H]2O)cc1`, the affinity in experiment [3], expressed as Ki, was 94.4 nM.
As to `O[C@H]1C[C@H](C(c2ccccc2)c2ccccc2)OC[C@@H]1NCc1ccc2[nH]ccc2c1`, the Ki is 184 nM in experiment [2], 13.2 nM in experiment [3] and 399 nM in experiment [4].
